Test results as given in ChEMBL document CHEMBL5724801, “EUbOPEN Chemogenomics Library - Multiplex” (2024).
Where “and” joins values, the source holds several entries; their conditions need not be identical. Identical values can stand only once.

tested on: HEK-293T; test: Multiplex assay against HEK293T; assay type: toxicity, cell-based; conditions: human, 12 h, 1 µM, compound concentration 1 uM
Procedure, shortened: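 Per cents of healthy-nucleus cells form the tubulin, mitochondrial-mass and membrane-permeability phenotype values. Live cells were stained at seeding with Hoechst33342, BioTracker Green Microtubule Cytoskeleton Dye, MitoTracker Red and Annexin V Alexa Fluor 680. After compound addition they were imaged on a CQ1 microscope at 37°C and 5% CO2, and CellPathfinder machine-learning gating split them into Hoechst high-intensity objects or normal cells, normal cells into healthy, pyknosed or fragmented nuclei, and pyknosed cells into mitotic or apoptotic.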

Compound | Population Apoptotic (%) | Population Fragmented Nuclei (%) | Population Healthy Nuclei (%) | Population Membrane Permeable-Phenotype (%) | Population Mitochondria Different-Phenotype (%) | Population Mitotic Cells (%) | Population Normal (%) | Population Pyknosed Nuclei (%) | Population Tubulin-Different-Phenotype (%) | Total Cell Count
Cc1sc2c(c1C)C(c1ccc(Cl)cc1)=N[C@@H](CC(=O)NCCCCCCCCNC(=O)COc1cccc3c1C(=O)N(C1CCC(=O)NC1=O)C3=O)c1nnc(C)n1-2 (stereo partly specified) | 66% and 62% | 5% and 6% | 55% and 69% | 0% | 73% and 91% | 33% and 37% | 90% and 69% | 39% and 24% | 49% and 59% | 175 and 205
Cc1cc(Nc2ncc(Cl)c(Nc3ccccc3S(=O)(=O)C(C)C)n2)c(OC(C)C)cc1C1CCNCC1 [CERITINIB] | 15.93% and 15.13% | 1.92% and 4.62% | – | 1.35% and 0% | 32.43% and 80% | 84.07% and 84.87% | 98.12% and 99.24% | 69.73% and 91.54% | 50% and 80% | 266 and 131

same assay, conditions: human, 12 h, 1 µM, compound concentration 1 uM

Compound | Population Hoechst High Intensity Objects (%)
Cc1cc(Nc2ncc(Cl)c(Nc3ccccc3S(=O)(=O)C(C)C)n2)c(OC(C)C)cc1C1CCNCC1 [CERITINIB] | 1.88% and 0.76%

same assay, conditions: human, 12 h, 10 µM, compound concentration 10 uM

Compound | Population Apoptotic (%) | Population Fragmented Nuclei (%) | Population Healthy Nuclei (%) | Population Hoechst High Intensity Objects (%) | Population Membrane Permeable-Phenotype (%) | Population Mitochondria Different-Phenotype (%) | Population Mitotic Cells (%) | Population Normal (%) | Population Pyknosed Nuclei (%) | Population Tubulin-Different-Phenotype (%)
Cc1sc2c(c1C)C(c1ccc(Cl)cc1)=N[C@@H](CC(=O)NCCCCCCCCNC(=O)COc1cccc3c1C(=O)N(C1CCC(=O)NC1=O)C3=O)c1nnc(C)n1-2 (stereo partly specified) | 60% and 53% | 9% and 8% | 67% and 66% | 14% and 37% | 0 | 75% and 87% | 39% and 46% | 85% and 62% | 23% and 24% | 23% and 39%
Cc1cc(Nc2ncc(Cl)c(Nc3ccccc3S(=O)(=O)C(C)C)n2)c(OC(C)C)cc1C1CCNCC1 [CERITINIB] | 30.99% and 76.42% | 1.54% and 6.06% | 2.15% and 0.76% | 1.22% and 0% | 0 | – | 69.01% and 23.58% | 98.78% and 100% | 96.31% and 93.18% | –

same assay, conditions: human, 12 h, 10 µM, compound concentration 10 uM

Compound | Total Cell Count
Cc1sc2c(c1C)C(c1ccc(Cl)cc1)=N[C@@H](CC(=O)NCCCCCCCCNC(=O)COc1cccc3c1C(=O)N(C1CCC(=O)NC1=O)C3=O)c1nnc(C)n1-2 (stereo partly specified) | 363 and 315
Cc1cc(Nc2ncc(Cl)c(Nc3ccccc3S(=O)(=O)C(C)C)n2)c(OC(C)C)cc1C1CCNCC1 [CERITINIB] | 329 and 132

same assay, conditions: human, 24 h, 1 µM, compound concentration 1 uM

Compound | Population Apoptotic (%) | Population Fragmented Nuclei (%) | Population Healthy Nuclei (%) | Population Membrane Permeable-Phenotype (%) | Population Mitochondria Different-Phenotype (%) | Population Mitotic Cells (%) | Population Normal (%) | Population Pyknosed Nuclei (%) | Population Tubulin-Different-Phenotype (%) | Total Cell Count
Cc1sc2c(c1C)C(c1ccc(Cl)cc1)=N[C@@H](CC(=O)NCCCCCCCCNC(=O)COc1cccc3c1C(=O)N(C1CCC(=O)NC1=O)C3=O)c1nnc(C)n1-2 (stereo partly specified) | 51% and 67% | 7% and 6% | 61% and 70% | 0 | 58% and 83% | 48% and 32% | 93% and 69% | 31% and 23% | 22% and 31% | 261 and 231
Cc1cc(Nc2ncc(Cl)c(Nc3ccccc3S(=O)(=O)C(C)C)n2)c(OC(C)C)cc1C1CCNCC1 [CERITINIB] | 45.74% and 45.87% | 2.55% and 3.68% | – | 0 | 64.49% and 77.27% | 54.26% and 54.13% | 100% and 99.27% | 47.08% and 80.15% | 71.01% and 54.55% | 274 and 137

same assay, conditions: human, 24 h, 1 µM, compound concentration 1 uM

Compound | Population Hoechst High Intensity Objects (%)
Cc1cc(Nc2ncc(Cl)c(Nc3ccccc3S(=O)(=O)C(C)C)n2)c(OC(C)C)cc1C1CCNCC1 [CERITINIB] | 0% and 0.73%

same assay, conditions: human, 24 h, 10 µM, compound concentration 10 uM

Compound | Population Apoptotic (%) | Population Fragmented Nuclei (%) | Population Healthy Nuclei (%) | Population Membrane Permeable-Phenotype (%) | Population Mitochondria Different-Phenotype (%) | Population Mitotic Cells (%) | Population Normal (%) | Population Pyknosed Nuclei (%) | Population Tubulin-Different-Phenotype (%) | Total Cell Count
Cc1sc2c(c1C)C(c1ccc(Cl)cc1)=N[C@@H](CC(=O)NCCCCCCCCNC(=O)COc1cccc3c1C(=O)N(C1CCC(=O)NC1=O)C3=O)c1nnc(C)n1-2 (stereo partly specified) | 52% and 57% | 11% and 9% | 64% and 60% | 0 | 64% and 86% | 47% and 42% | 87% and 60% | 24% and 30% | 19 | 397 and 346
Cc1cc(Nc2ncc(Cl)c(Nc3ccccc3S(=O)(=O)C(C)C)n2)c(OC(C)C)cc1C1CCNCC1 [CERITINIB] | 64.24% and 88.24% | 1.89% and 7.03% | 2.84% and 0% | 0 | 88.89% | – | 100% | 95.27% and 92.97% | 100 | 317 and 128

same assay, conditions: human, 24 h, 10 µM, compound concentration 10 uM

Compound | Population Hoechst High Intensity Objects (%)
Cc1cc(Nc2ncc(Cl)c(Nc3ccccc3S(=O)(=O)C(C)C)n2)c(OC(C)C)cc1C1CCNCC1 [CERITINIB] | 0

same assay, conditions: human, 48 h, 1 µM, compound concentration 1 uM

Compound | Population Apoptotic (%) | Population Fragmented Nuclei (%) | Population Healthy Nuclei (%) | Population Membrane Permeable-Phenotype (%) | Population Mitochondria Different-Phenotype (%) | Population Mitotic Cells (%) | Population Normal (%) | Population Pyknosed Nuclei (%) | Population Tubulin-Different-Phenotype (%) | Total Cell Count
Cc1sc2c(c1C)C(c1ccc(Cl)cc1)=N[C@@H](CC(=O)NCCCCCCCCNC(=O)COc1cccc3c1C(=O)N(C1CCC(=O)NC1=O)C3=O)c1nnc(C)n1-2 (stereo partly specified) | 55% and 67% | 7% and 9% | 58% and 65% | 0% | 56% and 78% | 44% and 32% | 97% and 84% | 33% and 25% | 30% and 42% | 284 and 289
Cc1cc(Nc2ncc(Cl)c(Nc3ccccc3S(=O)(=O)C(C)C)n2)c(OC(C)C)cc1C1CCNCC1 [CERITINIB] | 27.27% and 48.81% | 2.27% and 3.2% | 75% and 29.6% | 1.38% and 2.7% | 68.6% and 81.08% | 72.73% and 51.19% | 99.79% and 98.43% | 22.73% and 67.2% | – | –

same assay, conditions: human, 48 h, 1 µM, compound concentration 1 uM

Compound | Population Hoechst High Intensity Objects (%)
Cc1cc(Nc2ncc(Cl)c(Nc3ccccc3S(=O)(=O)C(C)C)n2)c(OC(C)C)cc1C1CCNCC1 [CERITINIB] | 0.21% and 1.57%

same assay, conditions: human, 48 h, 10 µM, compound concentration 10 uM

Compound | Population Apoptotic (%) | Population Fragmented Nuclei (%) | Population Healthy Nuclei (%) | Population Hoechst High Intensity Objects (%) | Population Membrane Permeable-Phenotype (%) | Population Mitochondria Different-Phenotype (%) | Population Mitotic Cells (%) | Population Normal (%) | Population Pyknosed Nuclei (%) | Population Tubulin-Different-Phenotype (%)
Cc1sc2c(c1C)C(c1ccc(Cl)cc1)=N[C@@H](CC(=O)NCCCCCCCCNC(=O)COc1cccc3c1C(=O)N(C1CCC(=O)NC1=O)C3=O)c1nnc(C)n1-2 (stereo partly specified) | 48% and 65% | 9% and 15% | 55% and 52% | 14% and 31% | 0% | 51% and 76% | 51% and 34% | 85% and 69% | 35% and 31% | 17% and 31%
Cc1cc(Nc2ncc(Cl)c(Nc3ccccc3S(=O)(=O)C(C)C)n2)c(OC(C)C)cc1C1CCNCC1 [CERITINIB] | 62.54% and 87.16% | 1.6% and 9.02% | 7.99% and 9.02% | 0% | 0% and 8.33% | 92% and 91.67% | 37.46% and 12.84% | 100% | 90.42% and 81.95% | 52% and 91.67%

same assay, conditions: human, 48 h, 10 µM, compound concentration 10 uM

Compound | Total Cell Count
Cc1sc2c(c1C)C(c1ccc(Cl)cc1)=N[C@@H](CC(=O)NCCCCCCCCNC(=O)COc1cccc3c1C(=O)N(C1CCC(=O)NC1=O)C3=O)c1nnc(C)n1-2 (stereo partly specified) | 403 and 300
Cc1cc(Nc2ncc(Cl)c(Nc3ccccc3S(=O)(=O)C(C)C)n2)c(OC(C)C)cc1C1CCNCC1 [CERITINIB] | 313 and 133
